Measurements pooled from the literature.
Protocols differ between the studies behind these lines. In brackets after ≈: the same amount, converted by molar mass.
Effect on: microbial growth

For CCCSc1ccc2nc(NC(=O)OC)[nH]c2c1, the IC50 was 1.25 µM (Cryptococcus neoformans; broth dilution; 72 h, clinical isolate).
With Cc1c(NN=C(C#N)C2=NC(=O)CS2)c(=O)n(-c2ccccc2)n1C the inhibition zone was 26 mm (Bacillus subtilis; well diffusion; 100000 µg/mL).
The IC50 of CC(C)C(C)CCCCCCCCCCCc1cc(O)cc(O)c1 (stereo not drawn) is reported as 34.2 µM (Listeria monocytogenes; ATCC19115).
For CCCCCOc1ccc(-c2cc(-c3ccc(C(=O)N[C@H]4C[C@@H](O)[C@@H](O)NC(=O)[C@@H]5[C@@H](O)[C@@H](C)CN5C(=O)[C@H]([C@H](O)CC(N)=O)NC(=O)[C@H]([C@H](O)[C@@H](O)c5ccc(O)c(OS(=O)(=O)O)c5)NC(=O)[C@@H]5C[C@@H](O)CN5C(=O)[C@H]([C@@H](C)O)NC4=O)cc3)no2)cc1, the MIC50 was 0.06 µg/mL (≈ 0.0472 µM) (Nakaseomyces glabratus).
For CCCCCCCCCCCCCCCc1cc(O)cc(O)c1, the IC50 was > 200 µM (Listeria monocytogenes; ATCC19115).
CC[C@H](C)C[C@H](C)CCCCCCCCC(=O)N[C@H]1C[C@@H](O)[C@@H](NCCN)NC(=O)[C@@H]2[C@@H](O)CCN2C(=O)[C@H]([C@H](O)CCN)NC(=O)[C@H]([C@H](O)[C@@H](O)c2ccc(O)cc2)NC(=O)[C@@H]2C[C@@H](O)CN2C(=O)[C@H]([C@@H](C)O)NC1=O has an MIC of 0.25 µg/mL (Nakaseomyces glabratus; broth dilution; MY1381).
C=CCCCCCCCCC(=O)C(F)(F)P(=O)(O)O gave an MIC of 200 µg/mL (Bacillus subtilis; ATCC23857).
CC(=O)C1=C(O)C(CC(C)C)NC1=O (stereo not drawn) gave an MIC of > 200 µg/mL (Proteus vulgaris; ATCC33420).
O=C(NN=Cc1ccc(O)c(Br)c1)c1cccc(Br)c1 has an MIC of 0.3 µg/mL (Cryptococcus neoformans; broth dilution).
For CCCCCCCC/C=C\CCCCCCCCNC(=O)CP(=O)(O)O, the MIC was 200 µg/mL (Bacillus subtilis; ATCC23857).
CCC[C@H]1CN(c2cccc(OC(F)(F)F)c2)C(=O)CN1Cc1cncn1Cc1ccc(Br)cc1 gave an MIC of 3 to 6 µM (Cryptococcus neoformans; broth dilution).
O=C(CCCCCCCCCCOc1ccccc1)CP(=O)(O)O has an MIC of > 200 µg/mL (Bacillus subtilis; ATCC23857).
CC1(C)S[C@@H]2[C@H](NC(=O)[C@H](N)c3ccccc3)C(=O)N2[C@H]1C(=O)O gave an inhibition zone of 25 mm (Proteus vulgaris; well diffusion; ATCC13315; 60000 µg/mL).
CCCCCC/C=C\CCCCCCCCCC(=O)CP(=O)(O)O gave an MIC of 25 µg/mL (Bacillus subtilis; ATCC23857).
With CC(C)CCCCCCCCCCCCCCc1cc(O)cc(O)c1 the IC50 was 20.3 µM (Listeria monocytogenes; ATCC19115).
